Data set [1] is described as follows: melting temperature; fluorescence melt of hairpins on a sequencing array, two-state fit, raised by 9.35 °C to match UV melts. Conditions: sodium 0.088 M. Put shortly:
(§1)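 Melting temperature and folding enthalpy were derived from bootstrapped two-state fits. The fitted temperatures were raised by 9.35 °C to agree with UV melts, and four replicates were combined by inverse variance. The underlying data were Cy3 fluorescence images of library hairpins, with annealed Cy3 and quencher oligos, on a sequenced MiSeq flow cell in 50 mM Na-HEPES pH 8.0, 25 mM NaCl, taken in 2.5 °C steps up to 60 °C, normalised to pre-quench Cy3 and to control constructs.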

Data set [2] in a line: folding enthalpy; higher = less favourable; fluorescence melt of hairpins on a sequencing array, two-state fit. Conditions: sodium 0.088 M. A digest of the protocol:
as §1

With GGGCGAGGAAACTCACCC (((.(((....))).))), the Tm in data set [1] is 49.6 °C. For the same sequence, the folding enthalpy in data set [2] was -41 kcal/mol.
For GGGCGCGGAAACACGCCC (((((.(....).))))) the same measures were 66.5 °C and -34 kcal/mol.
For GGGCGCGGAAACGCACCC (((.(((....))).))), in data set [1], the Tm came to 62.6 °C. Also, the folding enthalpy in data set [2] is -43.8 kcal/mol.
Regarding GGGCGGACGAAAGTCCCC (((..(((....)))))), in data set [1], the Tm turned out to be 50.6 °C. For the same sequence, in data set [2], the folding enthalpy is -13.8 kcal/mol.
For GGGCGGCCGAAAGGCCCC (((..(((....)))))) the same measures were 57.1 °C and -10.4 kcal/mol.
Taken in the same sequence, the figures for GGGCGGCGAAAGCCACCC (((.(((....))).))) were 67.3 °C and -26.3 kcal/mol.
As to GGGCGGCGAAAGCCTCCC (((.(((....))).))), the Tm in data set [1] amounted to 61.2 °C. The folding enthalpy in data set [2] is -21.9 kcal/mol.
In the case of GGGCGGGGAAACCCGTCC ((.((((....)))).)), in data set [1], the Tm amounted to 65 °C. For the same sequence, in data set [2], the folding enthalpy was -37.3 kcal/mol.
For the sequence GGGCGTGGAAACGCGTCC ((.((.(....).)).)), the Tm in data set [1] was 50.7 °C. Also, the folding enthalpy in data set [2] is -12.9 kcal/mol.
For the sequence GGGCTACCGAAAGGTCCC (((..(((....)))))), in data set [1], the Tm amounted to 39.4 °C. Also, the folding enthalpy in data set [2] is -18.8 kcal/mol.
Taken in the same sequence, the figures for GGGCTAGAAATAGCCC ((((((....)))))) were 64 °C and -30.3 kcal/mol.
Regarding GGGCTAGGAAACTAGCTC (.(((((....))))).), the Tm in data set [1] was determined as 50.9 °C. For the same sequence, the folding enthalpy in data set [2] is -28.9 kcal/mol.
On to GGGCTAGGAAACTGGCTC (.((.((....)).)).), for which, in data set [1], the Tm turned out to be 40.9 °C. In addition, the folding enthalpy in data set [2] was -20.4 kcal/mol.
Regarding GGGCTCCCGAAAGGGCCC (((..(((....)))))), the Tm in data set [1] was found to be 56 °C. Besides, the folding enthalpy in data set [2] was -29.5 kcal/mol.
As to GGGCTCCGAAAGGACCCC (((.(((....))).))), in data set [1], the Tm stood at 53.9 °C. Besides, the folding enthalpy in data set [2] is -20.5 kcal/mol.
Take GGGCTCGAAAGAGGCCC ((((((....))).))): the Tm in data set [1] was 69 °C. For the same sequence, the folding enthalpy in data set [2] was -14.3 kcal/mol.
Taken in the same sequence, the figures for GGGCTCGAAAGAGTACCC ((((((....)))..))) were 45 °C and -17.5 kcal/mol.
For GGGCTCGAAAGAGTCCCC ((((((....)))..))) the same measures were 60.3 °C and -15.8 kcal/mol.
Turning to GGGCTCGGAAACGGGCTC (.((.((....)).)).), in data set [1], the Tm is 49.6 °C. The folding enthalpy in data set [2] is -20.2 kcal/mol.
Regarding GGGCTGACGAAAGTCCCC (((..(((....)))))), the Tm in data set [1] was determined as 42.8 °C. In data set [2], the folding enthalpy is -18.1 kcal/mol.
Take GGGCTGCCGAAAGGCCCC (((..(((....)))))): the Tm in data set [1] is 46.2 °C. Besides, the folding enthalpy in data set [2] is -16 kcal/mol.
For GGGCTGCGAAAGCACCC (((.(((....)))))), in data set [1], the Tm is 57.2 °C. For the same sequence, the folding enthalpy in data set [2] is -21.4 kcal/mol.
Taken in the same sequence, the figures for GGGCTGCGAAAGCACCCC (((.(((....))).))) were 57.3 °C and -18.2 kcal/mol.
Regarding GGGCTGGGAAACCAGTCC ((.((((....)))).)), in data set [1], the Tm came to 57.3 °C. The folding enthalpy in data set [2] was -42.5 kcal/mol.
In the case of GGGCTGGGAAACTAGCCC (((((.(....).))))), the Tm in data set [1] worked out at 58.1 °C. Besides, the folding enthalpy in data set [2] is -45.3 kcal/mol.
For the sequence GGGCTTCGAAAGAAACCC (((.(((....))).))), in data set [1], the Tm was found to be 49.6 °C. Further, the folding enthalpy in data set [2] is -30.2 kcal/mol.
Consider GGGCTTCGAAAGAACCC (((.(((....)))))), for which the Tm in data set [1] is 48.6 °C. Besides, in data set [2], the folding enthalpy is -28.9 kcal/mol.
Regarding GGGCTTGGAAACAGGCTC (.((.((....)).)).), the Tm in data set [1] was found to be 38.3 °C. The folding enthalpy in data set [2] is -24.4 kcal/mol.
Regarding GGGCTTGGAAACAGGTCC ((.(.((....)).).)), the Tm in data set [1] was found to be 39.7 °C. Moreover, the folding enthalpy in data set [2] was -27.9 kcal/mol.
For GGGGAAGAAATTCCCC ((((((....)))))), in data set [1], the Tm was 57.1 °C. The folding enthalpy in data set [2] was -30.8 kcal/mol.
GGGGAAGCGAAAGCTCCC (((..(((....)))))): in data set [1], the Tm came to 59.8 °C. Besides, the folding enthalpy in data set [2] was -17.8 kcal/mol.
Consider GGGGAAGGAAACCTCCCC (((((.(....).))))), for which the Tm in data set [1] came out at 47.8 °C. Also, the folding enthalpy in data set [2] is -43.9 kcal/mol.
With GGGGACACGAAAGTGCCC (((..(((....)))))), in data set [1], the Tm is 55.5 °C. For the same sequence, the folding enthalpy in data set [2] is -20.5 kcal/mol.
With GGGGACGAAAGTCCACCC ((((((....)))..))), the Tm in data set [1] was found to be 55.2 °C. The folding enthalpy in data set [2] was -11.2 kcal/mol.
Regarding GGGGACGAAAGTCGCCCC ((((((....)))..))), in data set [1], the Tm stood at 65.4 °C. For the same sequence, the folding enthalpy in data set [2] was -11 kcal/mol.
As for GGGGACGAAAGTCTTCCC ((((((....)))..))), in data set [1], the Tm stood at 39.3 °C. In addition, the folding enthalpy in data set [2] is -17.8 kcal/mol.

The record behind these values is the array DNA melting data of Ke et al. (doi:10.1101/2024.01.08.574731).
